In the library only some 2.6% were active in any assay of this set; here they are far more common.
esBAF inh = SWI/SNF esBAF complex inhibition. mouse ES cells, Bmi1-luciferase knock-in reporter, 24 h; 100% = twice the neutral-well signal. AID 602393. 350,000 compounds, 2% hits. reporter increase, % at 12.5 µM; in the data active = activation above about 40%; inconclusive = no clear call, values can overlap the other calls;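 also: 0% = median of the plate's neutral control wells and 100% = double that signal; a rise in the Bmi1 reporter signal indicates esBAF inhibition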
MITF act = increases MITF-driven TRPM1 promoter luciferase signal; SK-MEL-5 TRPM1-promoter luciferase, 24 h; % of positive control, neutral wells = 0; 300,000 compounds, 0.75% hits; activation, % at 12.5 µM;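 active = mean activation of at least 80% with every replicate also reaching 80%; inconclusive = mean reaches 80% but some replicate falls short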;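 also: 0% = neutral control wells and 100% = parthenolide positive control wells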
Wnt act = Wnt/beta-catenin pathway activation. activation, % at 9.35 µM. 300,000 compounds, 1.2% hits. Wnt/beta-catenin reporter cell assay, activator, plate reader; in the data active = activation above about 30%, passing the limit was not always enough; inconclusive = no clear call, values can overlap the other calls;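 also: 0% = neutral control wells and 100% = positive control wells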
XiGFP reactiv = X-chromosome reactivation activator; 360,000 compounds, 0.055% hits; activation, % at 7.58 µM; XiGFP mouse fibroblasts, % GFP-positive cells imaging, 3 d; cells co-treated with 5-aza-dC sensitizer; scaled so ellipticine positive control = 100%;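 active = mean normalized replicate activation at least 10% and every replicate at or above 10%; inconclusive = only one of the two criteria met; inactive = mean below 10% and not all replicates reach 10%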;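 also: 0% = median of on-plate neutral control wells and 100% = ellipticine 6 µM median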
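System: 68-5-11 XiGFP fibroblast line; Timing: 3 days compound exposure; Compound dosing: one concentration, pinned; Benchmarks: positive control ellipticine, 6 µM final; Buffer or medium: DMEM containing 5-aza-dC.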
Vif imaging = HIV Vif inhibition; inhibition, % at 7.49 µM; 340,000 compounds, 0.35% hits; HEK293T cells, Vif self-association by quenched fluorescence, imaging, 24 h; in the data active = inhibition above about 50%, passing the limit was not always enough; inconclusive = no clear call, values can overlap the other calls; inactive = below about 31%
Numbers without * were called inactive; i = inactive; ? = inconclusive; nt = not tested or not shown.

SMILES | esBAF inh | MITF act | Wnt act | XiGFP reactiv | Vif imaging
COC(=O)c1c(C)[nH]c(C(=O)OCc2ccc(F)cc2)c1C | 46* | 114* | nt | nt | 6
COc1ccc(-c2cn(-c3ccccc3)c(=S)[nH]2)cc1OC | 44* | 17 | 5 | 0 | -5
CSc1nnc(NC(=O)c2ccc3c(c2)OCO3)s1 | -74 | -38 | 11 | 0 | 0
CCc1cc2cc(C(=O)Nc3ccc(F)cc3)sc2s1 | 32 | 37 | 49* | nt | 0
O=C(C1CCC1)N1C[C@@H]2N[C@H](C1)C2c1ccc(-c2ccncc2)cc1 (some centres not stated) | nt | nt | nt | 0 | nt
C[C@H]1CN([C@@H](C)CO)C(=O)c2cccc(NC(=O)c3cnccn3)c2O[C@@H]1CN(C)Cc1ccc2c(c1)OCO2 | -10 | nt | nt | 0 | nt
Cc1cccc(NC(=O)c2cccc([N+](=O)[O-])c2O)c1C | nt | 65 | 49* | 0 | -7
CCOC(=O)/C=C1/SCC(=O)N1CC(=O)Nc1cccc(F)c1 | -3 | 2 | 5 | 0 | 2
O=C(C[C@@H]1CC[C@@H](NC(=O)c2ccncc2)[C@@H](CO)O1)NCC1CCCCC1 | -4 | nt | nt | 0 | nt
O=C(N/N=C\c1ccccn1)c1ccccc1O | nt | 10 | 36* | 0 | ?
COc1cc(C(=O)OC2CC3CCC2(C)C3(C)C)ccc1OC(C)=O (configuration not stated) | 49* | 28 | 0 | nt | -5
O=C(C[C@H]1CC[C@@H]2[C@H](COC[C@@H](O)CN2S(=O)(=O)c2cccc(Cl)c2)O1)NC1CCCC1 | 3 | nt | nt | 0 | nt
O=[N+]([O-])c1ccc(-c2cn(-c3ccccc3)c(=S)[nH]2)cc1 | nt | 14 | 49* | 0 | 4
COCC(=O)N1CCC2(CC1)CN(Cc1cccc(OC)c1)[C@H](CO)c1c2c2ccc(OC)cc2n1C | nt | nt | nt | 1 | nt
O=C(/C=C/Nc1ccc(F)cc1)c1ccc(Br)cc1 | nt | 47 | 61* | 0 | -3
Cc1cc(NC(=O)CSc2nnc(-c3ccc(O)cc3)o2)no1 | 12 | 8 | 0 | 0 | -3
Cc1cc(NC(=O)Nc2ccc(Cl)cc2)no1 | 47* | 44 | 8 | 0 | 1
COC(=O)[C@H]1[C@H](CO)[C@H]2Cn3c(cccc3=O)[C@H]2N1C(=O)C1CCCCC1 | -2 | nt | nt | 0 | nt
Cc1cccc(C2(c3cccc(C)c3)CC2C(=O)NCC2CCCO2)c1 (configuration not stated) | nt | -3 | -3 | 0 | -5
CCOc1ncccc1C(=O)Nc1cccc(-c2nc3cccnc3s2)c1 | nt | 10 | 29 | 0 | 4
O=C1N[C@H](Cc2ccccc2)COCc2cnnn2CC[C@@H]1Cc1cccc(Cl)c1 | nt | nt | nt | 0 | nt
FC(F)Oc1ccc(NC(=S)NC2CCSc3ccccc32)cc1 (configuration not stated) | 5 | 3 | 1 | 0 | -4
O=C(COc1ccccc1[N+](=O)[O-])N1CCCc2ccccc21 | 10 | -5 | 4 | 0 | -1
N/C(=N\OC(=O)c1ccc2ccccc2c1)c1ccccn1 | -86 | -32 | -26 | 0 | -2
COc1cc(Cl)ccc1OCc1cc(C(=O)N2CCCCCCC2)no1 | 13 | 3 | 4 | 0 | -12
SMILES | esBAF inh | MITF act | Wnt act | XiGFP reactiv | Vif imaging
COc1ccccc1N/C=C1/Sc2cc(Cl)ccc2NC1=O | nt | nt | 1 | 1 | nt
Cn1c(O)c(C=Nc2ccc(Br)cc2)sc1=O | nt | 68 | 60* | 0 | 12
CCN(C(=O)c1cc2c(=O)n3ccccc3nc2n1C)C1CCCCC1 | 38 | 26 | 8 | 0 | 10
Clc1ccc(/C=N/Nc2nc(Cl)nc3ccccc23)cc1 | 58* | nt | nt | nt | 2
O=C(CSc1nnc(C2CCCCC2)o1)Nc1ccccc1Cl | 62* | 109* | 21 | 0 | -1
c1ccc(Cc2nc(-c3ccccn3)no2)cc1 | 26 | 64 | 23 | nt | 4
Nc1c(C(=O)Nc2ccc3c(c2)OCCO3)nnn1Cc1cccc(F)c1 | 69* | 115* | ? | 0 | 20
Cc1ccc(NC(=O)c2ccc3ccccc3n2)nc1 | 22 | 42 | 77* | nt | -4
COc1cc2c(cc1NC(=O)c1ccc3c(c1)OCO3)oc1ccccc12 | 47* | 66 | 22 | nt | 8
Cc1ccc(/C=C/C(=O)c2ccccc2)cc1 | 15 | 97* | nt | nt | 12
Cn1c(NC(=O)c2ccccc2F)c(-c2cccs2)c(=O)c2ccccc21 | nt | -3 | 33* | 0 | -1
C[C@@H]1CN([C@@H](C)CO)S(=O)(=O)c2ccc(C#Cc3ccccc3)cc2O[C@H]1CN(C)C | -5 | nt | nt | 0 | nt
COc1ccc(Cl)cc1NC(=O)c1cc(-c2ccccc2O)n[nH]1 | nt | 1 | nt | nt | -12
O=C(NN=C1CCCC1)c1ccccc1[N+](=O)[O-] | 9 | nt | 1 | 0 | -3
CC(=O)c1c(C)[nH]c(C(=O)OCc2cccc(Cl)c2)c1C | 46* | 31 | 0 | 0 | 1
O=C(Nc1ccccn1)c1c(O)c2cccc3c2n(c1=O)CCC3 | 64* | 7 | nt | nt | 13
COc1ccc2c(n1)Sc1nc3ccccc3nc1N2 | 23 | -8 | 40* | 68* | i
COc1ccc(OCc2cc(C(=O)N(C)CCC3CCOCC3)no2)c(Cl)c1 | 58* | 68 | 22 | 0 | 1
CO[C@H]1CN(C)C(=O)c2cc(NS(=O)(=O)CC(F)(F)F)ccc2OC[C@@H](C)N(C(=O)c2ccc3c(c2)OCO3)C[C@H]1C | -5 | nt | nt | 0 | nt
COC(=O)C(C)N1C(=O)S/C(=C\c2cc(C)n(-c3ccccn3)c2C)C1=O (configuration not stated) | -48 | 40 | nt | nt | 1
O=C(N/N=C\c1ccoc1)c1ccco1 | nt | -2 | 0 | 0 | 7
CCCN(CC(=O)Nc1ccccc1C)C(=O)c1ccc2ccccc2n1 | 0 | -12 | -4 | 0 | -4
COc1ccc(C(=O)/C=C/c2ccccc2OC)c(OC(=O)c2ccc([N+](=O)[O-])cc2)c1 | nt | 13 | 38* | nt | 26
CC(C)(C)c1cc(NC(=O)Nc2ccccc2)no1 | 27 | 113* | 41* | 0 | -2
O=C(/C=C/c1ccc2c(c1)OCO2)c1ccccn1 | 38* | nt | -1 | 0 | -4
Nc1cc(-c2ccc(Cl)cc2)nn1S(=O)(=O)c1ccc(Cl)cc1 | -9 | 0 | -1 | 0 | -8
CC(C)NC(=O)Nc1ccc2c(c1)C(=O)N([C@@H](C)CO)C[C@@H](C)[C@@H](CN(C)Cc1ccc(C(F)(F)F)cc1)OCCCC[C@@H](C)O2 | -3 | nt | nt | 0 | nt
C=CCOC(=O)/C(=C\c1cccc2ccccc12)NC(=O)c1ccccc1 | 56* | 26 | nt | nt | 1
O=C(C1CC1)N1CC(=O)N2[C@H](C1)[C@@H](c1ccc(-c3ccccc3F)cc1)[C@@H]2CO | nt | nt | nt | 0 | nt
CCn1c(/C=C/c2c[nH]c3ccccc23)nc2ccccc2c1=O | nt | 114* | 9 | 0 | 1
